Data published in the RNAGym collection of RNA variant scans (doi:10.1126/science.aae0568).
Fewer inactive variants are shown than the library holds.

B1: tRNA (parent)
chain: GUUCCGUUGGCGUAAUGGUAACGCGUCUCCCUCCUAAGGAGAAGACUGCGGGUUCGAGUCCCGUACGGAACG

Variants of: B1
Assay: yeast fitness relative to wild type (ratio to wild type); higher = fitter; tRNA-Arg(CCU), competitive growth, 37 C, YPD
Summary of the method: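 For this measurement, the tRNA-Arg(CCU) gene was varied by chemical synthesis at a 3% per-site mutation rate across 69 sites, and each variant was placed at the native genomic locus in Saccharomyces cerevisiae. The pooled strains went through a 24-hour competition in YPD at 37°C in six parallel replicates, with amplicons from start and end populations read by 100-nucleotide paired-end sequencing. Darwinian fitness relative to wild type followed from the change in each genotype's frequency. Genotypes needed ≥ 100 starting reads, and estimates < 0.5 were set to 0.5.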

Variant	yeast fitness
U2G C22A G25A G56A	≤ 0.5
U3A A21C C24G C62G	0.599
U2G A45C	0.766
U2C G58C	1.05
U2G C33A G39C	≤ 0.5
U2C C61U	0.931
U2G C5U A15U G17A U47G C49G C60G A70U	≤ 0.5
U3A G23A A70G	0.561
U2G A57U G67C	≤ 0.5
U2C G12A A15G C29G C33G G41C C66U	≤ 0.5
U3A C33U G44A	≤ 0.5
U3A C31G	0.845
U2G G10C A70C	≤ 0.5
U3A C5A G6C A37C A45U G68C	≤ 0.5
U2G C5A A43U C55U G68A	≤ 0.5
U3A G6A C31U A40C	≤ 0.5
U2G C4U C61A C62U A65U A69C	0.519
U2C U16A U32A A37U C62A	≤ 0.5
U2G A42C U47A G63C A69C	0.558
U3A C4U G10A C33G C34G A57U	≤ 0.5
U2G G12A A14G	0.561

Variant	yeast fitness
U2G C24A C46A A69U	0.774
U2G U19A A21G A42C G48C C49A	≤ 0.5
U2C G51U G58C	0.548
U3A G18A C49G C55G C60A C62A G68A A69U	0.623
U3A G48C U54C C55A	≤ 0.5
U2C U7A A37G A42U G48C C55U C66G	≤ 0.5
U2G C11G C49A C60U G68C	≤ 0.5
U2C C66U A69U	0.603
U2G A15G U26C C34U	0.611
U2G G10A A15U A21C G25C	≤ 0.5
U3A C5G A21U C22U G41A A43C G51C C66U G67U	≤ 0.5
U2C U13C G41A C60G C61G C62U	0.596
U3A G17A C22U	0.559
U3A G12C A21C A36C C49U A70U	≤ 0.5
U2G A42U U47A	0.738
U3A C22G C24U C33A G58A	≤ 0.5
U2C U3C U19A	0.629
U2C U53C C61G	≤ 0.5
U2C U54A A70U	0.555
U3A G10C G39C G48A	≤ 0.5
U2G G9C A20G A42C C46G C49U C62A A69C	≤ 0.5

Variant	yeast fitness
U3A G23C A45G	≤ 0.5
U3A C5U C31A A45C C46G G52C	≤ 0.5
U2G C62U	0.863
U2C G52C U59G	≤ 0.5
U2G U19A A21G G39C C60G G67C	≤ 0.5
U2C G12C	0.831
U2G G25U C49U A65G	0.64
U3A C5A G6C A15G U16A U26G C60G C61U	0.514
U3A C5A G23A G68U	0.816
U3A A14U C60G C61U C62G A65U	≤ 0.5
U3A C24U C31G A37G	≤ 0.5
U2C U26C C46U	0.683
U2C U19G U28G	≤ 0.5
U3A C4U C33G C34G U54A	≤ 0.5
U3A C4G G9A C11G	≤ 0.5
U2C G6C A65U G67A	≤ 0.5
U3A C5U C46A	0.724
U3A C4G G68A	≤ 0.5
U2G C22U U32C G50C	0.658
U2G A21C C22G A45U G63C	≤ 0.5
U3A A14C A42C U47C	≤ 0.5

Variant	yeast fitness
U2G A15U A20C U26A C30G U35A G38C U64A	≤ 0.5
U3A C29G G50A	≤ 0.5
U3A C33U A40C	≤ 0.5
U2C U8C A20U U28A G67U	≤ 0.5
U3A C31A C55U	≤ 0.5
U2G C31U G48C G67C	0.702
U2C U19C A37G C49A	≤ 0.5
U3A C22G C31G	≤ 0.5
U2G C55U C62G C66A	0.577
U2C C46U A65U	1.06
U3A G39C A45G G50A	≤ 0.5
U3A A36G G68A A70C	0.566
U2G U7G U16C C24U C34U G50A U54C A65U	≤ 0.5
U3A A21G A70C	1.05
U3A C4U G25C A69C	≤ 0.5
U2C U19C A37G C49A C66G	≤ 0.5
U3A G9C C27G C34A	≤ 0.5
U2C G39C	0.774
U2G C29U U54C A57G U59C	≤ 0.5
U2G C61G	0.556
